Assay outcomes (PubChem BioAssay)
The list is not random: actives were taken first. Their share in the collection is about 4.8%.
NR3A LBD binder: modulates the human NR3A ligand-binding domain | 340,000 compounds, 2.5% hits | AID 1259313 | NR3A LBD differential scanning fluorimetry, Tm shift; 0% = protein alone, 100% = glycine-bound protein | Tm shift relative to glycine control, % at 25 µM;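 active = melting temperature shift of at least 10% of the positive control shift, at one fixed dose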
PAFAH1B2 FP inh: PAFAH1B2 (human) inhibition; 340,000 compounds, 1.2% hits; P68402; recombinant PAFAH1B2, FP-rhodamine activity probe, fluorescence polarization; inhibition, % at 3.39 µM;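 active = inhibition above the mean of all tested compounds plus 3 SD, cut at about 24% in these data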;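 note: 0% = enzyme with DMSO and 100% = wells lacking PAFAH1B2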
Target sequence (P68402 whole entry, looked up): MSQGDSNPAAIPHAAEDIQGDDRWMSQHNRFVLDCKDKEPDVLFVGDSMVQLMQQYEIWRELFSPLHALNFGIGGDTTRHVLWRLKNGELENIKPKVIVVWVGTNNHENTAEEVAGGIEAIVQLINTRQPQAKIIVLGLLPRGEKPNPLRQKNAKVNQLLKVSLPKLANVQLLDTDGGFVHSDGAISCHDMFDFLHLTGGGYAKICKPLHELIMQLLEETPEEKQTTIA
PAFAH2 FP inh: inhibitors of human PAFAH2. AID 492956. 340,000 compounds, 0.99% hits. recombinant PAFAH2, FP-rhodamine activity probe, fluorescence polarization. Q99487. inhibition, % at 3.39 µM;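 active = inhibition above the mean over all tested compounds plus 3 SD, cut at about 30% in these data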;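 note: inhibitors block probe labeling of enzyme so polarization drops; 0% = enzyme with DMSO and 100% = wells lacking PAFAH2 protein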
pPAFAH FP inh: inhibitors of human plasma PAF acetylhydrolase (pPAFAH); inhibition, % at 3.39 µM; 330,000 compounds, 1.5% hits; Q13093; recombinant pPAFAH, FP-rhodamine probe fluorescence polarization;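 active = inhibition above the mean inhibition across the screen plus 3 SD, cut at about 25% in these data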;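 note: inhibitors block binding of the rhodamine activity-based probe so polarization drops; 0% = enzyme with DMSO and 100% = wells lacking pPAFAH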
PAFAH1B3 FP inh: PAFAH1B3 (human) inhibition; recombinant PAFAH1B3, FP-rhodamine probe, fluorescence polarization; AID 492972; inhibition, % at 3.39 µM; 340,000 compounds, 0.28% hits;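 active = inhibition above the screen-wide average of all tested compounds plus 3 SD, cut at about 25% in these data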;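 note: 0% = enzyme with DMSO only and 100% = wells lacking PAFAH1B3 protein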
Target sequence (Q15102 whole entry, looked up): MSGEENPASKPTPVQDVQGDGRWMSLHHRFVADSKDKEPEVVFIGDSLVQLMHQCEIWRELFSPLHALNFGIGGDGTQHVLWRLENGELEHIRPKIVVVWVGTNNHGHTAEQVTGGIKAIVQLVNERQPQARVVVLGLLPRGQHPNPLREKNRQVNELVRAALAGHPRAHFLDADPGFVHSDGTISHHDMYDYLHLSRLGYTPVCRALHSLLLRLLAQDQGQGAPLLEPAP
UCH37 DUB inh: blocks the human deubiquitinase UCH37; Q9Y5K5; purified proteasome/UCH37, Ub-AMC cleavage fluorescence; inhibition, % (test concentration not listed); 330,000 compounds, 0.33% hits;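 active = mean inhibition over replicate wells above about 20%, limit read from the data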;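 note: 0% = compound-free wells with enzyme and 100% = wells lacking proteasome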
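Material: Human UCH37 enzyme supplied as purified proteasome complex | Schedule: 30 min compound-proteasome preincubation then 25 min substrate reaction, room temperature | Detection: AMC fluorescence from Ub-AMC cleavage, excitation 355 nm, emission 460 nm | Benchmarks: Wells without proteasome as full block, compound-free enzyme plus substrate as uninhibited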
* marks the source's active call; other numbers are inactive results; . = no result given.

SMILES | NR3A LBD binder | PAFAH1B2 FP inh | PAFAH2 FP inh | pPAFAH FP inh | PAFAH1B3 FP inh | UCH37 DUB inh
CC(/C=C1\SC(=S)N(NS(=O)(=O)c2ccccc2)C1=O)=C\c1ccccc1 | -7 | 39* | 7 | 10 | 9 | 9
Cc1cc(C)c2c(CC(=O)O)coc2c1 | -2 | 1 | 5 | 4 | 4 | 29*
O=C(N/N=C/c1cccc([N+](=O)[O-])c1)c1cc2ccccc2o1 | 13* | 0 | -4 | 2 | -5 | .
Fc1cccc(-c2csc(-c3ccno3)n2)c1 | -36 | 2 | -1 | 4 | -2 | 5
COc1ccc(Nc2nc(-c3ccccc3O)nc3ccccc23)cc1 | 34* | -2 | -17 | -2 | 16 | 4
CC(=NNC(=O)CSc1nc(C)[nH]c1[N+](=O)[O-])c1ccc(F)cc1 | . | . | . | . | . | 6
O=C(NN=Cc1ccc2c(c1)OCO2)C1CC1 | 2 | 2 | 5 | . | 5 | 5
Cc1cc2ncn(N=Cc3ccc([N+](=O)[O-])s3)c2cc1C | . | . | . | . | . | 2
CCOC(=O)CN1CCC(c2cc(-c3ccc(Cl)cc3)n[nH]2)CC1 | 0 | 1 | -1 | 31* | 7 | 5
CSc1ccccc1NC(=O)COC(=O)CCC(=O)c1ccc(F)cc1 | 3 | 1 | 5 | 21 | -9 | 3
CC1=NN(c2ccc(C)cc2)C(=O)/C1=C\C=C\c1ccccc1 | -10 | -2 | 20 | 2 | 10 | 1
Cc1noc(C)c1S(=O)(=O)Nc1ccc(C(=O)NCc2ccccc2)cc1 | 6 | -7 | 5 | 3 | 2 | 4
c1cc2c3c(cccc3c1)NC1(CCCCCC1)N2 | -5 | -5 | 0 | 17 | -1 | -184
CC1CC(=NNc2nc3ccccc3[nH]2)CC(C)(C)C1 (stereo not given) | . | . | . | . | . | 6
O=C(N/N=C/c1ccc(-c2cccc(C(F)(F)F)c2)o1)c1cccc(F)c1 | 11* | -1 | -13 | 7 | 4 | .
CCC[C@@H]1CCCO[C@@](C(=O)NCc2ccccn2)(C(F)(F)F)C1 | -2 | 30* | 9 | 1 | 9 | 0
Cc1cc(C(=O)CSc2cccc[n+]2[O-])c(C)n1-c1ccccc1 | -4 | -3 | 11 | 1 | 3 | 1
COc1ccc(C)cc1S(=O)(=O)N1CCC2(CC1)OCCN2S(=O)(=O)c1cccs1 | 16* | 0 | 7 | -1 | 3 | -1
CCN(CC)c1ccc(C=NOC(C)C(=O)Nc2ccc(C)cc2)cc1 (stereo not given) | . | . | . | . | . | -10
c1ccc2c(-c3nc(C4CCCCC4)no3)cc(-c3ccncc3)nc2c1 | 15* | 0 | 1 | 1 | 1 | -7
O=S(=O)(c1ccc(Cl)cc1)N1CCC2(CC1)CO2 | -1 | 28* | -6 | -2 | 11 | 6
CCCC(=O)NC(c1ccc2c(c1)OCO2)c1cc(Cl)c2cccnc2c1O (stereo not given) | -4 | 2 | 0 | 32* | 7 | 2
Cc1cc(NC(=O)CSc2ccc(-c3nc4cc(C)c(C)cc4[nH]3)cn2)no1 | 6 | -11 | -32 | -5 | -27 | -6
COc1cc(C=NNc2ccc(Cl)nn2)cc(OC)c1O | . | . | . | . | . | 9
Cc1ccc(N2CCN(N=Cc3ccccc3[N+](=O)[O-])CC2)cc1 | . | . | . | . | . | 4
SMILES | NR3A LBD binder | PAFAH1B2 FP inh | PAFAH2 FP inh | pPAFAH FP inh | PAFAH1B3 FP inh | UCH37 DUB inh
C/C(=N\NC(=O)c1ccn(C)n1)c1ccc(NC(=O)c2cccc(F)c2)cc1 | 16* | -5 | 2 | 2 | 0 | .
CC(C)c1ccc(CN2CC(C(=O)Nc3ccccc3)CC2=O)cc1 (stereo not given) | 15* | 22 | -9 | 0 | 1 | 7
NC(=O)c1c(NC(=O)CSc2nnc(-c3ccco3)n2-c2ccccc2)sc2c1CCC2 | -4 | -3 | 11 | 33* | -6 | 2
O/N=C\c1ccc2noc(-c3ccc(Cl)cc3)c2c1 | 32* | 1 | 11 | 1 | -2 | .
Cc1cc(C(C)(C)C)cc(S(=O)(=O)Nc2cccc(C(=O)O)c2)c1C | 3 | 30* | 3 | 3 | 6 | 5
Nc1nc2ccccc2n1N=Cc1ccc(Br)cc1 | . | . | . | . | . | -4
CSc1ccc(/C=C/C(=O)c2c(O)cc(C)oc2=O)cc1 | -4 | 8 | 7 | 19 | 5 | 4
